These results are taken from article PMC11926516 (Small Methods, 2024).

One series has as its system HUVEC monolayers. It is filed as cell-based, human. As to conditions: 0.1 h after MDS stimulation (1 mA/cm^2 for 7 min).
In series [1] the test system is OVX OP rat models. As to the kind of experiment: Histology of distal femurs. It is filed as in vivo, Sprague–Dawley rats. The method in brief: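 Female Sprague–Dawley rats, 12 weeks old, under pentobarbital anaesthesia. Bilateral ovariectomy via dorsal midline incision; sham rats had matching adipose tissue removed. Rats received PBS or PTH by different delivery methods for 4 weeks. Distal femurs were decalcified 3 weeks, paraffin-embedded and serially sectioned. Stains: H&E, Masson, TRAP kit, and IHC for Col1 (1:100), Ocn (1:200) and Ctsk (1:50). Positive cells per bone surface counted, n = 5, one-way ANOVA.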

Series [2] relates to OVX OP rat models. As to the kind of experiment: Plasma bone turnover markers PINP and CTX-I by Elisa in OVX rats. The class given is in vivo, Sprague–Dawley rats. As to conditions: n = 5.
Series [3] has as its system major organs (heart, lung, liver, kidney, spleen). The class given is in vivo, rats. The method in brief:
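Major organs (heart, lung, liver, kidney, spleen) were taken at the end of the treatment experiment. They were photographed and weighed (n = 3, one-way ANOVA), then paraffin-embedded, serially sectioned and H&E-stained.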

For series [4] the following is noted: post-SCI, cited from earlier work.
Where [5] appears, read: stated consistent with own SCI-PTH group.

Like-named read-outs stand apart in the source and are kept apart here.

Turning to `CC(=O)OCOC(=O)CN(CC(=O)OCOC(C)=O)c1ccccc1OCCOc1ccccc1N(CC(=O)OCOC(C)=O)CC(=O)OCOC(C)=O` [BAPTA‐AM], the “increase in intracellular SFs and disappearance of VE-cadherin fluorescence during the electro-stimulated phase” value (shortened to “increase”) in the series on HUVEC monolayers (inhibitor 20 µM) is “blocked”.
For the molecule `C[C@@H](N)[C@H]1CC[C@H](C(=O)Nc2ccncc2)CC1` [Y27632], the “increase” value with HUVEC monolayers (inhibitor 15 µM) is on record as “blocked”.
In the case of `N.N.N.N.N.N.N.N.N.N.N.N.N.N.[Cl-].[Cl-].[Cl-].[Cl-].[Cl-].[Cl-].[O-2].[O-2].[Ru+3].[Ru+3].[Ru+4]` [ruthenium red], the “increase” value in the series on HUVEC monolayers (inhibitor 20 µM) is recorded as “blocked”.
In the case of Human parathyroid hormone (1–34) [PTH], the “Ctsk+ and Trap+ osteoclasts per bone surface” value with OVX OP rat models [1] (MDS-PTH group compared to SCI-PTH group, IHC and Trap staining, n = 5) is “dramatically fewer”. The “new bone formation (H&E and Masson's staining)” value with OVX OP rat models [1] (MDS-PTH group compared to SCI-PTH group, OVX rats, 40 µg k^−1g once daily for one month) is “significantly promoted”. The “Col+ and OCN+ osteoblasts per bone surface” value is reported as “more” with OVX OP rat models [1] (MDS-PTH group compared with OVX group, IHC, n = 5) and “more” with OVX OP rat models [1] (SCI-PTH group compared with OVX group, IHC, n = 5). Further, the “Col+ and OCN+ osteoblasts per bone surface, difference between delivery methods” value in the series with OVX OP rat models [1] (SCI-PTH versus MDS-PTH groups, IHC, n = 5) is reported as “no significant difference”. The “bone formation marker PINP” value with OVX OP rat models [2] (MDS-PTH group compared to OVX group) and in the series with OVX OP rat models [2] (SCI-PTH group compared to OVX group) was “increased notably” throughout. Besides, the “bone resorption marker CTX-I” value with OVX OP rat models [2] (MDS-PTH group compared to SCI-PTH group) is “significantly lower”. Also, the “bone formation marker PINP, difference between delivery methods” value in the series on OVX OP rat models [2] (SCI-PTH versus MDS-PTH groups) is recorded as “no significant difference”. The “histopathological analysis of visceral organs” value in series [3] (MDS-PTH group after one month of PTH treatment, H&E) is “no structural disruption”. Moreover, the “appearance or weight of major organs” value in series [3] (MDS-PTH group compared to SCI-PBS and SCI-PTH groups after one month of PTH treatment, n = 3) is recorded as “no significant difference”. In addition, the subcutaneous residue entry in series [4] was “approximately 20%”. The elimination time in series [4] (setting [5]) is reported as 4 h. Moreover, in series [4] (setting [5]), the “time to plasma Cmax” value is 30 min.
